Screening results deposited in PubChem BioAssay by several laboratories.
Arrestin-AP2 inh: blocks beta-arrestin peptide binding to AP2 adaptin. 340,000 tested, 0.31% active. inhibition, % at 10 µM. FITC-arrestin peptide / GST-AP2 beads, flow cytometry; AP2 beta2 appendage carries R879A mutation;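 active = inhibition above a set limit, near 3 SD of compounds lacking own fluorescence, cut at about 54% in these data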;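 note: plate controls were DMSO wells for no effect and 5 µM unlabelled arrestin peptide for full effect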
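system = GST-tagged AP2 beta2-adaptin appendage (R879A) on 4 µm glutathione beads | reagent = FITC-labelled arrestin peptide probe, 50 nM final | schedule = compound with beads 12 min RT, then probe 1 h RT | signal = HyperCyt-sampled flow cytometry, FL1 channel, ex 488/em 535 nm | read-out = percent response from loss of bead-bound FITC fluorescence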
DSG3 Ab inh: blocks pemphigus antibody binding to human desmoglein-3; P32926; DSG3-coupled beads, scFv-anti-DSG3-GFP binding, flow cytometry; stronger effect = lower value; binding (percent of control), % at 10 µM; 310,000 tested, 0.48% active;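 active = binding more than 3 SD below its plate's average and above zero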;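 note: hits lower antibody fragment binding to DSG3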
Efflux pump inh: inhibitors of Candida antifungal efflux pumps expressed in yeast; S. cerevisiae Candida pump triplex, Nile Red efflux; inhibition, % at 10 µM; 330,000 tested, 0.44% active;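 active = plate passing quality check with inhibition over a set limit, or well fluorescence over plate mean plus 4 SD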;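 note: Nile Red retained in pooled yeast measured as flow cytometry median fluorescence; 0% = buffer negative control and 100% = Enniatin B positive control; higher means more Nile Red kept so more efflux inhibition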
Neddyl block: blocks human cullin neddylation; TR-FRET cullin neddylation, biochemical; 360,000 tested, 0.58% active; inhibition, % at 25 µM; AID 651699; in the data active = inhibition above about 36%
Target sequence (P61081 whole entry, looked up): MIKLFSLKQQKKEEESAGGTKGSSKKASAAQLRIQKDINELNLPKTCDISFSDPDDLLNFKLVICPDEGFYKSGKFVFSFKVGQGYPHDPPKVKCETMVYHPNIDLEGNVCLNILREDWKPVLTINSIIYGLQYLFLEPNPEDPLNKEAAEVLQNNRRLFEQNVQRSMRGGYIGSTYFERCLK
Target sequence (Q13564 whole entry, looked up): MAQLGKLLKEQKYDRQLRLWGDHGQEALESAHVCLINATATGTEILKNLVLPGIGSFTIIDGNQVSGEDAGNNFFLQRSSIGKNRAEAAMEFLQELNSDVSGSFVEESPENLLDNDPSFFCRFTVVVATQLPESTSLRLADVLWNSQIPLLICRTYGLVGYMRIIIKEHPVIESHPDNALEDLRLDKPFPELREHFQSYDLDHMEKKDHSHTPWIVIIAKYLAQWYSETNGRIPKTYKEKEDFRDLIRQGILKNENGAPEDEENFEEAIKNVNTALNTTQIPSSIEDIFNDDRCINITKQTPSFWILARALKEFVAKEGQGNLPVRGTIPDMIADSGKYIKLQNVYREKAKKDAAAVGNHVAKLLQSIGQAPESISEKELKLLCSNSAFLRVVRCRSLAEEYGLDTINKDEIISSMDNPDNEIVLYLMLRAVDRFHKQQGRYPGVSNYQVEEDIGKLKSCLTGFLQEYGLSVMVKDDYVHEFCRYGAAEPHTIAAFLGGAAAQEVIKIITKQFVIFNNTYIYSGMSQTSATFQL
Neddyl inh conf: confirmation of human cullin neddylation inhibitors | calls only at 25 µM | shares compounds with Neddyl block | 1,800 tested, 13% active | TR-FRET cullin neddylation biochemical assay; in the data active = inhibition above about 40%;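 note: neddylation substrate is the cullin 1 ring ligase complex with SKP2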
* marks the source's active call; other numbers are inactive results; i = inactive; nt = not tested or not shown; + = active, no number. The list is not random: actives were taken first. Their share in the collection is about 1.7%.

SMILES	Arrestin-AP2 inh	DSG3 Ab inh	Efflux pump inh	Neddyl block	Neddyl inh conf
O=C(N/N=C/c1cn(Cc2ccccc2)c2ccccc12)c1cc(O)cc(O)c1	-1.3	nt	-0.1	41.1*	+
CCN(CC)Cc1c(O)ccc2c(-c3ccccc3)cc(=O)oc12	20.8	nt	0.0	41.6*	i
CCOc1ccc2oc(C(=O)NNC(=O)c3csc(N4CCOCC4)n3)c(C)c2c1	-37.6	109.1	0.0	41.4*	i
COc1ccc(N2CC(O)=C(c3nc(-c4ccccc4)cs3)C2=N)cc1	3.4	43.0*	0.0	0.5	nt
COCCCNC(=S)N(CCO)Cc1cc2cc3c(cc2[nH]c1=O)OCO3	8.2	143.2	-0.1	40.1*	i
CCN(C(=O)COC(=O)c1cc([N+](=O)[O-])ccc1N1CCOCC1)C1CCCCC1	-0.4	102.2	0.0	-17.1	nt
Cc1cc(C)c(C(=O)N2CCCC(CNS(=O)(=O)c3cccs3)C2)o1 (centres undefined)	-8.7	nt	-0.2	-8.3	nt
O=C(Nc1cccnc1Cl)c1cc(-c2cccc(O)c2)on1	16.2	88.0	-0.1	69.5*	+
COC(=O)c1ccccc1S(=O)(=O)N1CCC(C(=O)Nc2ccccc2N2CCOCC2)CC1	-6.0	100.6	nt	-11.7	nt
Cc1ccc(S(=O)(=O)N(Cc2cc3cc4c(cc3[nH]c2=O)OCCO4)CC2CCCO2)cc1 (centres undefined)	-5.6	82.5*	0.0	-438.8	nt
CCC(=O)Nc1ccc(N2CCN(Cc3ccccc3)CC2)cc1	1.4	98.5	0.1	0.8	nt
O=C(NC(=S)Nc1ccc(N2CCOCC2)cc1)c1ccc(Cl)cc1	4.8	72.7*	0.4	-1.2	nt
Cc1ccc(Nc2nc(N)nc(CCl)n2)c(C)c1	-5.2	nt	-0.1	11.3	nt
COC(=O)c1cc(NC(=O)c2c(-c3c(Cl)cccc3Cl)noc2C)ccc1N1CCOCC1	-5.4	108.3	-0.2	12.9	nt
CCN1CCN(C(=O)c2ccc3nc(-c4ccccc4)c(-c4ccccc4)nc3c2)CC1	-4.4	106.5	-0.1	59.7*	+
CCc1cc(=O)oc2c(C)c(OCC(=O)N3CCC(C(=O)O)CC3)ccc12	24.7	99.8	0.3	42.5*	+
O=c1ccc(/C=C/c2ccccc2)nn1Cc1ccc(F)cc1	-5.8	102.5	-0.1	44.6*	i
Cc1cc(Cl)ccc1NC(=O)C(=O)N/N=C/c1ccc2c(c1)OCO2	17.3	104.7	0.3	42.9*	i
CCCCN(C)C(=O)c1cc2cc3ccc(OC)cc3nc2o1	0.2	137.3	0.2	57.7*	+
Cc1ccc2c(c1)N(CCC(=O)NC1CCCCC1)C(=O)CO2	-4.4	92.8	0.1	0.7	nt
COc1ccc(NC(=O)c2ccco2)cc1NC(=O)c1ccccc1F	-1.9	84.5*	0.3	nt	nt
O=C1CC(Nc2cc(=O)[nH]c(=O)[nH]2)C(=O)N1c1ccccc1Cl (centres undefined)	33.5	94.1	0.0	-1.8	nt
NNC(=O)c1oc2nc(-c3ccccc3)cc(-c3ccccc3)c2c1N	-5.1	460.4	0.7	40.9*	i
CC(=O)c1cn(CC(=O)Nc2ccccc2F)c2ccccc12	25.4	100.5	0.4	0.2	nt
O=C(Nc1ccc2oc(-c3cccnc3)nc2c1)c1ccco1	6.4	94.4	0.0	nt	nt
SMILES	Arrestin-AP2 inh	DSG3 Ab inh	Efflux pump inh	Neddyl block	Neddyl inh conf
CCOC(=O)C1=C(C)NC(C)=C(C(=O)OCC)C1C(=O)OCC(=O)NC1CCCCC1	-6.3	94.5	0.1	39.3*	i
COc1cc(C(=O)Nc2nnc(C)s2)c([N+](=O)[O-])cc1OC	8.1	85.0*	0.0	-22.1	nt
CCOc1cc(/C=N/NC(=O)c2ccccc2OCc2ccc(F)cc2)ccc1O	-0.1	nt	-0.1	12.1	nt
Cc1nn(C)cc1C(C)NC(=O)c1cc(COc2cccc3cnccc23)on1 (centres undefined)	5.8	94.2	0.0	41.3*	+
CCCc1nnc(SCC(=O)Nc2ccccc2F)o1	3.9	114.3	-0.1	-4.6	nt
O=S(=O)(NCc1ccccc1)c1cccc2nsnc12	-4.1	95.4	-0.2	-15.9	nt
Cc1ccc2cc3cc(C(=O)NCc4ccco4)oc3nc2c1	45.4	79.9	-0.1	43.5*	i
COc1cc(Br)cc(/C=N/NC(=O)Cc2ccccc2)c1O	4.1	nt	-0.1	65.3*	i
O=C(O)c1cc2ccc3cccc4ccc(c1)c2c34	-0.6	108.3	-0.2	52.2*	nt
CCCC1CC(C)(/C(C)=N\NC(N)=S)OC1=O (centres undefined)	55.5*	107.2	0.1	-29.8	nt
CCCc1c(C)[nH]c2nc3ccccc3n2c1=O	50.5	99.9	-0.1	46.3*	i
FC(F)(F)c1cc(CCN2C(=S)NC[C@@H]2CC2CCCCC2)cc(C(F)(F)F)c1	4.7	111.5	-0.1	-26.6	nt
COc1cc(C)ccc1OCc1cc(C(=O)NC(c2ccccn2)C(F)(F)F)no1 (centres undefined)	nt	78.9*	nt	3.0	nt
O=C(CSc1ncnc2scc(-c3ccccc3)c12)N1CCN(c2ccccc2F)CC1	3.3	99.1	0.3	-95.6	nt
COc1ccc(NC(=O)c2cc(S(=O)(=O)N3CCOCC3)ccc2N2CCOCC2)cc1	-8.7	nt	1.9	7.4	nt
Cc1ccc(C)c(NC(=O)CCC(=O)N/N=C/c2ccc3c(c2)OCO3)c1	-4.7	99.9	0.2	5.5	nt
Cc1sc(NC(=O)c2ccco2)c(C(c2ccccc2)N2CCC(C)CC2)c1C (centres undefined)	-5.3	98.5	-0.1	45.0*	nt
CCC(CC)COC(=O)C1=C(C)NC(=O)NC1c1cccc([N+](=O)[O-])c1 (centres undefined)	13.0	115.4	-0.1	-5.9	nt
COc1cccc2cc(-c3cn4cccc(C)c4n3)c(=O)oc12	26.6	106.2	0.2	42.0*	i
COc1ccc(C(=O)Nc2sc3c(c2C(=O)O)CC(C)(C)OC3)cc1	7.2	94.7	-1.1	43.0*	+
Cc1cc(C)c(S(C)(=O)=O)c(=O)[nH]1	12.7	104.6	-0.2	7.7	nt
Cc1ccc(O)c(CNc2cnc3ccccc3c2)c1	0.7	104.2	0.0	38.9*	nt
COc1ccc(/C=N/NC(=O)c2cc(-c3ccccc3OC)nc3ccccc23)cc1COC(C)=O	4.7	105.4	0.2	38.9*	nt
O=c1cc(CCl)[nH]c2nc3ccccc3n12	6.4	102.4	-0.1	42.0*	i
O=C(Cn1nnc(-c2ccccc2)n1)N/N=C/c1cc([N+](=O)[O-])ccc1O	6.9	113.1	0.4	-23.6	nt
CC(Oc1ccc2c(-c3ccccc3)cc(=O)oc2c1)C(=O)NC(Cc1c[nH]c2ccc(O)cc12)C(=O)O (centres undefined)	-3.8	101.4	-0.4	-14.1	nt
CCC1=C(OC(=O)N(CC)CC)N2C(=O)OC(=NCCc3c[nH]c4ccccc34)[C@]2(Cc2ccccc2)[C@H]2C1=CC[C@H]1C(=O)N(c3ccccc3)C(=O)[C@H]12	18.6	93.4	0.1	5.5	nt
COc1ccc2oc(=O)c(-c3nnc(NCc4ccco4)s3)cc2c1	5.2	90.5	0.2	45.1*	i
